Key:
Format in all cases: functional
HCT-15 = test: Growth inhibition of human HCT15 cells
HT-29 [1] = test: Growth inhibition of human HT-29 cells
SF-268 [2] = test: Growth inhibition of human SF268 cells
SF-539 = test: Growth inhibition of human SF539 cells
SK-MEL-5 = test: Growth inhibition of human SK-MEL-5 cells
UACC-257 = test: Growth inhibition of human UACC257 cells
UACC-62 [3] = test: Growth inhibition of human UACC62 cells
OVCAR-3 = test: Growth inhibition of human OVCAR3 cells
SK-OV-3 = test: Growth inhibition of human SKOV3 cells
786-0 [4] = test: Growth inhibition of human 786-0 cells
ACHN = test: Growth inhibition of human ACHN cells
RXF 393 = test: Growth inhibition of human RXF393 cells
[5] = Growth inhibition of human Hs 578T cells
BT-549 [6] = test: Growth inhibition of human BT549 cells
T47D = test: Growth inhibition of human T47D cells
HL-60(TB) = test: Growth inhibition of human HL-60(TB) cells assessed tumor cell growth at 10^-5 M; parameters: scale not given: the % may be the effect or the level left
Outline: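 HL-60(TB), part of the 60-line panel, tested at a single concentration of 10^-5 M. The read-out is percent tumor cell growth relative to untreated growth.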

K562 = test: Growth inhibition of human K562 cells assessed tumor cell growth at 10^-5 M; parameters: scale not given: the % may be the effect or the level left
Outline: (§1)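 NCI 60-human-tumor-cell-line panel screen. Each compound was tested at a single concentration of 10^-5 M, and percent growth of tumor cells was recorded for each cell line. Growth inhibition was expressed from these percent-growth values.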

[7] = Growth inhibition of human […] cells assessed tumor cell growth at 10^-5 M; parameters: scale not given: the % may be the effect or the level left; outline: as §1
NCI-H226 [8] = test: Growth inhibition of human NCI-H226 cells assessed tumor cell growth at 10^-5 M; parameters: scale not given: the % may be the effect or the level left; outline: as §1
NCI-H23 [9] = test: Growth inhibition of human NCI-H23 cells assessed tumor cell growth at 10^-5 M; parameters: scale not given: the % may be the effect or the level left; outline: as §1
NCI-H322M [10] = test: Growth inhibition of human NCI-H322M cells assessed tumor cell growth at 10^-5 M; parameters: scale not given: the % may be the effect or the level left; outline: as §1
NCI-H522 = test: Growth inhibition of human NCI-H522 cells assessed tumor cell growth at 10^-5 M; parameters: scale not given: the % may be the effect or the level left; outline: as §1
COLO 205 = test: Growth inhibition of human COLO205 cells assessed tumor cell growth at 10^-5 M; parameters: scale not given: the % may be the effect or the level left; outline: as §1
HT-29 [11] = test: Growth inhibition of human HT-29 cells assessed tumor cell growth at 10^-5 M; parameters: scale not given: the % may be the effect or the level left; outline: as §1
SW-620 = test: Growth inhibition of human SW620 cells assessed tumor cell growth at 10^-5 M; parameters: scale not given: the % may be the effect or the level left
Outline: (§2)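 Single-dose screen at 10^-5 M across the 60 human tumor cell line panel, run to NCI standards. The value is the percent growth of each cell line in the presence of compound. Compounds active at this dose moved on to five-concentration testing (10^-4 to 10^-8 M).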

SF-268 [12] = test: Growth inhibition of human SF268 cells assessed tumor cell growth at 10^-5 M; parameters: scale not given: the % may be the effect or the level left; outline: as §1
SNB-19 = test: Growth inhibition of human SNB19 cells assessed tumor cell growth at 10^-5 M; parameters: scale not given: the % may be the effect or the level left; outline: as §2
SNB-75 = test: Growth inhibition of human SNB75 cells assessed tumor cell growth at 10^-5 M; parameters: scale not given: the % may be the effect or the level left; outline: as §2
M14 = test: Growth inhibition of human M14 cells assessed tumor cell growth at 10^-5 M; parameters: scale not given: the % may be the effect or the level left; outline: as §1
MDA-MB-435 = test: Growth inhibition of human MDA-MB-435 cells assessed tumor cell growth at 10^-5 M; parameters: scale not given: the % may be the effect or the level left; outline: as §1
SK-MEL-2 = test: Growth inhibition of human SK-MEL-2 cells assessed tumor cell growth at 10^-5 M; parameters: scale not given: the % may be the effect or the level left; outline: as §1
UACC-62 [13] = test: Growth inhibition of human UACC62 cells assessed tumor cell growth at 10^-5 M; parameters: scale not given: the % may be the effect or the level left; outline: as §2
IGROV-1 = test: Growth inhibition of human IGROV1 cells assessed tumor cell growth at 10^-5 M; parameters: scale not given: the % may be the effect or the level left; outline: as §1
OVCAR-5 = test: Growth inhibition of human OVCAR5 cells assessed tumor cell growth at 10^-5 M; parameters: scale not given: the % may be the effect or the level left; outline: as §1
786-0 [14] = test: Growth inhibition of human 786-0 cells assessed tumor cell growth at 10^-5 M; parameters: scale not given: the % may be the effect or the level left; outline: as §1
TK-10 = test: Growth inhibition of human TK10 cells assessed tumor cell growth at 10^-5 M; parameters: scale not given: the % may be the effect or the level left; outline: as §2
MDA-MB-231 = test: Growth inhibition of human MDA-MB-231 cells assessed tumor cell growth at 10^-5 M; parameters: scale not given: the % may be the effect or the level left; outline: as §1
[15] = Growth inhibition of human Hs 578T cells assessed tumor cell growth at 10^-5 M; parameters: scale not given: the % may be the effect or the level left; outline: as §1
BT-549 [16] = test: Growth inhibition of human BT549 cells assessed tumor cell growth at 10^-5 M; parameters: scale not given: the % may be the effect or the level left; outline: as §1
CCRF-CEM = test: Growth inhibition of human CCRF-CEM cells
MOLT-4 = test: Growth inhibition of human MOLT4 cells
SR = test: Growth inhibition of human SR cells
A549 = test: Growth inhibition of human A549 cells
HOP-62 = test: Growth inhibition of human HOP62 cells
NCI-H226 [17] = test: Growth inhibition of human NCI-H226 cells
NCI-H23 [18] = test: Growth inhibition of human NCI-H23 cells
NCI-H322M [19] = test: Growth inhibition of human NCI-H322M cells
[20] = read-out: LC50 (the source's name)

## O=C1Nc2ccccc2/C1=C/c1cn(C(=O)c2c(Cl)cccc2Cl)c2ccccc12
HCT-15
  GI50: 3.4 µM
HCT-15; [20]
  CC50: > 100 µM
HT-29 [1]
  GI50: 3.8 µM
HT-29 [1]; [20]
  CC50: 54.9 µM
SF-268 [2]
  GI50: 2.4 µM
SF-268 [2]; [20]
  CC50: 57.5 µM
SF-539
  GI50: 5 µM
SF-539; [20]
  CC50: 66.1 µM
SK-MEL-5
  GI50: 7.6 µM
SK-MEL-5; [20]
  CC50: 45.7 µM
UACC-257
  GI50: 5 µM
UACC-257; [20]
  CC50: 95.4 µM
UACC-62 [3]
  GI50: 4.9 µM
UACC-62 [3]; [20]
  CC50: 61.6 µM
OVCAR-3
  GI50: 1.6 µM
OVCAR-3; [20]
  CC50: 8.1 µM
SK-OV-3
  GI50: 8.3 µM
SK-OV-3; [20]
  CC50: > 100 µM
786-0 [4]
  GI50: 3.3 µM
786-0 [4]; [20]
  CC50: 91.2 µM
ACHN
  GI50: 3.1 µM
ACHN; [20]
  CC50: > 100 µM
RXF 393
  GI50: 4.1 µM
RXF 393; [20]
  CC50: 43.6 µM
[5]
  GI50: 2.2 µM
[5]; [20]
  CC50: > 100 µM
BT-549 [6]
  GI50: 2.4 µM
BT-549 [6]; [20]
  CC50: 37.1 µM
T47D
  GI50: 4.1 µM
T47D; [20]
  CC50: > 100 µM
HL-60(TB)
  Activity: 72.1%
K562
  Activity: 45.6%
[7]
  Activity: 51.8%
NCI-H226 [8]
  Activity: 48.1%
NCI-H23 [9]
  Activity: 56.9%
NCI-H322M [10]
  Activity: 90.3%
NCI-H522
  Activity: 55.3%
COLO 205
  Activity: 41.7%
HT-29 [11]
  Activity: 69.6%
SW-620
  Activity: 45.4%
SF-268 [12]
  Activity: 56.5%
SNB-19
  Activity: 68.6%
SNB-75
  Activity: 54.6%
M14
  Activity: 66.2%
MDA-MB-435
  Activity: 85.6%
SK-MEL-2
  Activity: 39.9%
UACC-62 [13]
  Activity: 36.7%
IGROV-1
  Activity: 25.7%
OVCAR-5
  Activity: 84.9%
786-0 [14]
  Activity: 57%
TK-10
  Activity: 90.7%
MDA-MB-231
  Activity: 55%
[15]
  Activity: 64.6%
BT-549 [16]
  Activity: 51.7%
CCRF-CEM
  GI50: 0.34 µM
CCRF-CEM; [20]
  CC50: > 100 µM
MOLT-4
  GI50: 2.8 µM
  LC50: > 100 µM
SR
  GI50: 2.2 µM
SR; [20]
  CC50: > 100 µM
A549
  GI50: 3.2 µM
A549; [20]
  CC50: > 100 µM
HOP-62
  GI50: 12.8 µM
HOP-62; [20]
  CC50: > 100 µM
NCI-H226 [17]
  GI50: 7.4 µM
NCI-H226 [17]; [20]
  CC50: 83.1 µM
NCI-H23 [18]
  GI50: 4.1 µM
  LC50 (concentration killing 50% of cells): 50.1 µM
NCI-H322M [19]
  GI50: 2.9 µM
NCI-H322M [19]; [20]
  CC50: > 100 µM
